Test results as given in ChEMBL document CHEMBL4414568, “Development of Novel Irreversible Pyruvate Kinase M2 Inhibitors” (J Med Chem, 2019).
The source made the active and inactive calls. The rule behind the calls is not given here.

What was measured:
Pyruvate kinase PKM [1] = target: T1, Pyruvate kinase PKM (Homo sapiens, UniProt P14618); test: Inhibition of PKM2 in human PC9 cells assessed as reduction in beta-catenin phosphorylation at 0.5 uM incubated for 24 hrs by Western blot analysis; assay type: cell-based
T1 sequence (P14618 2-531 limits assumed): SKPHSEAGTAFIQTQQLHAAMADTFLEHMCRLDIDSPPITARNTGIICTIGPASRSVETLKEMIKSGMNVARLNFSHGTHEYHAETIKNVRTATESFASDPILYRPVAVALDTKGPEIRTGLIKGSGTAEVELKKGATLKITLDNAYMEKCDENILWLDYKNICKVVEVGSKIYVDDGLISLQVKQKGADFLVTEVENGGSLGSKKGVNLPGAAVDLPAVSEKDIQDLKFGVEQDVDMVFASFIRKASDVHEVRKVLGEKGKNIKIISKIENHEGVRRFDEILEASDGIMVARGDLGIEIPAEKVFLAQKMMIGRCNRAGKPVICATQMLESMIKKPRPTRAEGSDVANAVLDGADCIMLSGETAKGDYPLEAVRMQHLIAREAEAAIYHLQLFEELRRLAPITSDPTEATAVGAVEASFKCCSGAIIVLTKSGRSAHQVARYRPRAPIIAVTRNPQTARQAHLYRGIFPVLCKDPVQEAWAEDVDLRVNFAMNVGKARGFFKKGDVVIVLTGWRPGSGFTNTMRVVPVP
How it was run: (§1)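 PC-9 cells seeded at 5 × 10^5 cells/mL; after 24 h given 0–1 µM compound or DMSO for 24 h. Lysates run on 10% SDS-PAGE, transferred to nitrocellulose, probed for PKM2, EGFR, p-STAT3, STAT3, p-β-catenin, β-catenin and β-actin with HRP secondaries, ECL detection.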

[2] = Toxicity in athymic nude mouse xenografted with human PC9 cells assessed as reduction in body weight at 10 mg/kg, ip administered once daily for 25 days measured during compound dosing; assay type: organism-based; details: in vivo, 600 h
How it was run: (§2)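 Female nude mice, 6 weeks old, given s.c. 1 × 10^6 PC-9 cells in Matrigel (1:1). From day 7, once-daily i.p. vehicle or 10 mg/kg compound in sterile water with 0.5% methylcellulose and 0.1% Tween-80, n = 8 per group, for 25 days. Tumor volume and body weight followed, tumors weighed at end.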

Mus musculus [3] = test: In vivo inhibition of PKM2 in human PC9 cells xenografted in athymic nude mouse assessed as reduction in STAT3 expression at 10 mg/kg, ip administered once daily for 25 days measured post-last dose by Western blot analysis; assay type: functional, organism-based
How it was run: (§3)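 Tumors from PC-9 xenograft nude mice given 10 mg/kg i.p. daily or vehicle for 25 days (n = 8 per group) were lysed for Western blots of PKM2, EGFR, Stat3 and β-catenin. Bands quantified by ImageJ and normalized to GAPDH.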

[4] = target: T2, Malonate--CoA ligase ACSF3, mitochondrial (Homo sapiens) (UniProt Q4G176); test: Binding affinity to ACSF3 in human PC9 cells incubated for 1 hr by ABPP-SILAC assay; assay type: cell-based
T2 sequence (whole entry): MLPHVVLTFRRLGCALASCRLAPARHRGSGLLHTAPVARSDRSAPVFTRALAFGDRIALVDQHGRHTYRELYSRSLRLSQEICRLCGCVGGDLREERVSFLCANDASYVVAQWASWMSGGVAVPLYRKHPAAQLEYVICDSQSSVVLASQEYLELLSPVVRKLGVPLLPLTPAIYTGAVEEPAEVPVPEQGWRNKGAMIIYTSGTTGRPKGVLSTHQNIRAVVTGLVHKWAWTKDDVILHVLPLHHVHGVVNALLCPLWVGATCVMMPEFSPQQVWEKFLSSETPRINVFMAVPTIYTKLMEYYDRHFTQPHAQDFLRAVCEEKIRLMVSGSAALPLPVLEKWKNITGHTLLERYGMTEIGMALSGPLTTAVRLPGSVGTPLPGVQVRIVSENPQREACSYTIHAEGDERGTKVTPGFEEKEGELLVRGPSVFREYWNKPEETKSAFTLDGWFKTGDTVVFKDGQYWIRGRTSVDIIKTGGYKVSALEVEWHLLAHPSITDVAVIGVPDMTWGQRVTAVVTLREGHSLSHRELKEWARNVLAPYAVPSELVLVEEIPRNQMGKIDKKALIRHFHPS
How it was run: (§4)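 PC-9 cells passaged at least six times in SILAC DMEM with 10% dialyzed FBS plus 100 µg/mL light or 13C/15N-labeled Arg/Lys. Heavy cells got ABPP probe (1 µM) and light cells DMSO, 1 h at 37 °C. Cells mixed 1:1, sonicated, spun at 100,000g, protein normalized to 1 mg/mL. Click biotin-azide, streptavidin bead pulldown 16 h at 4 °C, SDS-PAGE, on-bead trypsin digestion, LC-MS/MS.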

[5] = target: T3, Phosphoenolpyruvate carboxykinase [GTP], mitochondrial (Homo sapiens) (UniProt Q16822); test: Binding affinity to PCKGM in human PC9 cells incubated for 1 hr by ABPP-SILAC assay; assay type: cell-based; how it was run: as §4
T3 sequence (whole entry): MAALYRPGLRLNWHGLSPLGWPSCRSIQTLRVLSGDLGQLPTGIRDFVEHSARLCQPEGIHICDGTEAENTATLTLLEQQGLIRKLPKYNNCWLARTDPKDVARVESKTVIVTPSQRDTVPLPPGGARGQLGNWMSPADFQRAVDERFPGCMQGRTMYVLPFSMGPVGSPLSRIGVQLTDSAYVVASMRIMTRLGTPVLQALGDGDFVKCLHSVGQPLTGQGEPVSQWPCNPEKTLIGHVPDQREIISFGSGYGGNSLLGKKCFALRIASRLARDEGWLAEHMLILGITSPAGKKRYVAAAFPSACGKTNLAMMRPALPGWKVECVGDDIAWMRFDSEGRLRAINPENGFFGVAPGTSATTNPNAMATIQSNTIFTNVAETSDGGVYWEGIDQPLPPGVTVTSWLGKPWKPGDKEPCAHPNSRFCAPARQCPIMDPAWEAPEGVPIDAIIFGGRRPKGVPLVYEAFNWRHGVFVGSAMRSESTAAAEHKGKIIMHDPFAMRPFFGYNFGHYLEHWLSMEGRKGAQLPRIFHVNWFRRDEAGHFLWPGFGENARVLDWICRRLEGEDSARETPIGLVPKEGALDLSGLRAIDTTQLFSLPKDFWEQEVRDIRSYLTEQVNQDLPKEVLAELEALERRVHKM

PC-9 = test: Antitumor activity against human PC9 cells xenografted in athymic nude mouse assessed as reduction in tumor volume at 10 mg/kg, ip administered once daily for 25 days measured post-last dose; assay type: functional, organism-based; how it was run: as §2
Pyruvate kinase PKM [6] = target: T1, Pyruvate kinase PKM; test: Inhibition of N-(4-(3-(3-(Methylamino)-3-oxopropyl)-5-(4'-(prop-2-yn-1-yloxy)-[1,1'-biphenyl]-4-yl)-1H-pyrazol-1-yl)phenyl)propiolamide binding to PKM2 in human PC9 cells at 1 uM preincubated for 1 hr followed by probe addition and measured after 1 hr by Western blot analysis; assay type: cell-based
How it was run: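 PC-9 cells pretreated with 1 µM compound or DMSO for 1 h, then alkyne probe added at 0.5, 1 or 2 µM for 1 h at 37 °C. Lysates put through Cu-catalysed click with biotin-azide, streptavidin beads 16 h at 4 °C, washes with 0.5% SDS/PBS, 10% SDS-PAGE and PKM2 Western blot.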

Mus musculus [7] = test: In vivo inhibition of PKM2 in human PC9 cells xenografted in athymic nude mouse assessed as reduction in beta-catenin expression at 10 mg/kg, ip administered once daily for 25 days measured post-last dose by Western blot analysis; assay type: functional, organism-based; how it was run: as §3
Pyruvate kinase PKM [8] = target: T1, Pyruvate kinase PKM; test: Inhibition of PKM2 in human PC9 cells assessed as reduction in beta-catenin phosphorylation incubated for 24 hrs by Western blot analysis; assay type: cell-based; how it was run: as §1
NCI-H157 = test: Antiproliferative activity against human NCI-H157 cells expressing wild type EGFR assessed as reduction in cell viability incubated for 24 hrs by MTT assay; assay type: functional, cell-based; details: NCI-H157, 24 h
How it was run: (§5)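 Cells seeded at 3,500 per well in 10% FBS and left overnight, then exposed to test agent or vehicle in 5% FBS for 24 h. MTT added for 1 h, then medium swapped for DMSO and absorbance read at 560 nm. Viability given as percent of vehicle-treated control. Run in triplicate.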

NCI-H460 = test: Antiproliferative activity against human H460 cells expressing wild type EGFR assessed as reduction in cell viability incubated for 24 hrs by MTT assay; assay type: functional, cell-based; details: NCI-H460, 24 h; how it was run: as §5

For C#CC(=O)Nc1ccc(-n2nc(CCC(=O)NC)cc2-c2ccc(-c3ccc(C(F)(F)F)cc3)cc2)cc1, the inhibition (Pyruvate kinase PKM [1]) was “inactive”, the Activity [2] was “Non-Toxic” and the inhibition (Mus musculus [3]) was “Active”. The Activity [4] was “Active”, the Activity [5] was “Active” and the Activity (PC-9) was “Active”. The inhibition (Pyruvate kinase PKM [6]) was “Active”, the inhibition (Mus musculus [7]) was “Active” and the inhibition (Pyruvate kinase PKM [8]) was “Dose-dependent effect”. For the same compound, the IC50 (NCI-H157) was greater than 2000 nM and the IC50 (NCI-H460) was 1500 nM.
